Results from ChEMBL document CHEMBL1909505, “Leonurine-cysteine analog conjugates as a new class of multifunctional anti-myocardial ischemia agent” (Eur J Med Chem, 2011).
Activity calls are given as the source filed them. The rule behind the calls is not given here.

Legend:
[1] = Cardioprotective activity against hypoxia-induced Sprague-Dawley NRVM damage assessed as inhibition of LDH release treated 12 hrs before hypoxia challenge measured after 5 hrs; type: functional; conditions: Rattus norvegicus
[2] = Cardioprotective activity against hypoxia-induced Sprague-Dawley NRVM damage assessed as increase in hydrogen sulfide level treated 12 hrs before hypoxia challenge measured after 5 hrs; type: functional; conditions: Rattus norvegicus
How it was run: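 H2S in culture medium: 0.5 mL supernatant mixed with 0.25 mL 1% zinc acetate, then 0.25 mL 10% TCA to remove protein, centrifuged 12,000 g for 10 min at 4 °C. Absorbance read at 670 nm in duplicate against a same-day NaHS calibration curve. Cells pretreated 12 h before hypoxia; three or six samples.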

Rattus norvegicus [3] = species: Rattus norvegicus; assay: Cardioprotective activity against hypoxia-induced Sprague-Dawley NRVM damage assessed as increased cell viability at 0.1 umol/L treated 12 hrs before hypoxia challenge measured after 5 hrs by MTT assay; type: functional
How it was run: (§1)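 Myocytes seeded at 1×10^5 cells/mL and cultured 72 h at 37 °C in 5% CO2, pretreated 12 h, then exposed to hypoxic solution. MTT added for 4 h, formazan dissolved in DMSO, absorbance read at 570 nm. Viability given as percent of normoxic control, taken as 100%.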

[4] = Cardioprotective activity against hypoxia-induced Sprague-Dawley NRVM damage assessed as increase in hydrogen sulfide level at 0.1 uM treated 12 hrs before hypoxia challenge measured after 5 hrs; type: functional; conditions: Rattus norvegicus
[5] = Antiapoptotic activity against hypoxia-induced Sprague-Dawley NRVM assessed as inhibition of cell necrosis treated 12 hrs before hypoxia challenge measured after 5 hrs by AnnexinV-FITC/PI staining-based flow cytometric analysis; type: functional; conditions: Rattus norvegicus
How it was run: (§2)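 Cardiomyocytes pretreated 12 h before hypoxia. Annexin V-FITC/PI staining done with a kit per the manufacturer, then read by flow cytometry to separate apoptotic from necrotic cells. Means ± S.E.M. from three samples; two-tailed Student's t-test versus the model group.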

[6] = Antiapoptotic activity against hypoxia-induced Sprague-Dawley NRVM assessed as increase in bcl-2 expression treated 12 hrs before hypoxia challenge measured after 5 hrs by RT-PCR analysis relative to control; type: functional; conditions: Rattus norvegicus
[7] = Antiapoptotic activity against hypoxia-induced Sprague-Dawley NRVM assessed as decrease in nuclei-shrunk treated 12 hrs before hypoxia challenge measured after 5 hrs using Hoechst 33258 staining-based by fluorescence microscopy; type: functional; conditions: Rattus norvegicus
How it was run: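 After 12 h pretreatment and hypoxia, myocytes were stained with Hoechst 33258 and photographed under fluorescence (×400). Each image is representative of three independent observations.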

Rattus norvegicus [8] = species: Rattus norvegicus; assay: Cardioprotective activity against hypoxia-induced Sprague-Dawley NRVM damage assessed as decrease in MDA level treated 12 hrs before hypoxia challenge measured after 5 hrs […]; type: functional
Rattus norvegicus [9] = species: Rattus norvegicus; assay: Cardioprotective activity against hypoxia-induced Sprague-Dawley NRVM damage assessed as increased cell viability at 0.1 uM treated 12 hrs before hypoxia challenge measured after 5 hrs by MTT assay; type: functional; how it was run: as §1
[10] = Antiapoptotic activity against hypoxia-induced Sprague-Dawley NRVM assessed as decrease in cleaved-caspase-3 to procaspase-3 ratio treated 12 hrs before hypoxia challenge measured after 5 hrs by Western blot analysis relative to control; conditions: Rattus norvegicus
[11] = Antiapoptotic activity against hypoxia-induced Sprague-Dawley NRVM assessed as decrease in nuclear condensation treated 12 hrs before hypoxia challenge measured after 5 hrs by transmission electron microscopy; type: functional; conditions: Rattus norvegicus
How it was run: (§3)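 Neonatal rat ventricular myocytes cultured 72 h (DMEM, 10% FBS, 5-bromodeoxyuridine), pretreated 12 h, then put in hypoxic solution. Cells fixed 2 h in 2.5% glutaraldehyde in PBS, post-fixed 1 h in 1% osmium tetroxide, dehydrated through graded ethanol, embedded in Epon 812, and examined by transmission electron microscopy (×11000). Compared with normoxic and hypoxic untreated groups.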

[12] = Antiapoptotic activity against hypoxia-induced Sprague-Dawley NRVM assessed as decrease in bax expression treated 12 hrs before hypoxia challenge measured after 5 hrs by RT-PCR analysis relative to control; type: functional; conditions: Rattus norvegicus
[13] = Cardioprotective activity against hypoxia-induced Sprague-Dawley NRVM damage assessed as inhibition of LDH release at 0.1 uM treated 12 hrs before hypoxia challenge measured after 5 hrs; type: functional; conditions: Rattus norvegicus
[14] = Antiapoptotic activity against hypoxia-induced Sprague-Dawley NRVM assessed as appearance of distinct sarcomeres treated 12 hrs before hypoxia challenge measured after 5 hrs by transmission electron microscopy; type: functional; conditions: Rattus norvegicus; how it was run: as §3
[15] = Cardioprotective activity against hypoxia-induced Sprague-Dawley NRVM damage assessed as increase in CAT activity treated 12 hrs before hypoxia challenge measured after 5 hrs […]; type: functional; conditions: Rattus norvegicus
How it was run: (§4)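 Kit assays per the manufacturer for ROS level and catalase activity in hypoxic myocytes pretreated 12 h. Means ± S.E.M. from three samples; t-test versus the model group.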

[16] = Antiapoptotic activity against hypoxia-induced Sprague-Dawley NRVM assessed as decrease in apoptotic cells treated 12 hrs before hypoxia challenge measured after 5 hrs by AnnexinV-FITC/PI staining-based flow cytometric analysis; type: functional, cell-based; conditions: Rattus norvegicus; how it was run: as §2
[17] = Down regulation of caspase-3 expression in hypoxia-induced Sprague-Dawley NRVM treated 12 hrs before hypoxia challenge measured after 5 hrs by RT-PCR down analysis relative to control; type: functional; conditions: Rattus norvegicus
[18] = Cardioprotective activity against hypoxia-induced Sprague-Dawley NRVM damage assessed as decrease in ROS level treated 12 hrs before hypoxia challenge measured after 5 hrs […]; type: functional; conditions: Rattus norvegicus; how it was run: as §4
[19] = Antiapoptotic activity against hypoxia-induced Sprague-Dawley NRVM assessed as increase in myofilaments integrity preservation treated 12 hrs before hypoxia challenge measured after 5 hrs by transmission electron microscopy; type: functional; conditions: Rattus norvegicus; how it was run: as §3
[20] = Cardioprotective activity against hypoxia-induced Sprague-Dawley NRVM damage assessed as increase in SOD activity treated 12 hrs before hypoxia challenge measured after 5 hrs […]; type: functional; conditions: Rattus norvegicus
[21] = Antiapoptotic activity against hypoxia-induced Sprague-Dawley NRVM assessed as increase in Bcl2 to Bax mRNA expression ratio treated 12 hrs before hypoxia challenge measured after 5 hrs by RT-PCR analysis relative to control; type: functional; conditions: Rattus norvegicus
[22] = Antiapoptotic activity against hypoxia-induced Sprague-Dawley NRVM assessed as decrease in nucleus aggregation treated 12 hrs before hypoxia challenge measured after 5 hrs by transmission electron microscopy; type: functional; conditions: Rattus norvegicus; how it was run: as §3

Compound	inhibition [1]	Activity [2]	Activity (Rattus norvegicus [3])	Activity [4]	Activity (Rattus norvegicus [9])	inhibition [13]	further results
COc1cc(C(=O)OCCCCNC(=N)N)cc(OC)c1OC(=O)CCSSCCC(=O)Oc1c(OC)cc(C(=O)OCCCCNC(=N)N)cc1OC	Active	inactive	Active	–	–	–	–
C#CCSC[C@H](N)C(=O)Oc1c(OC)cc(C(=O)OCCCCNC(=N)N)cc1OC	Active	Active	Active	Active	Active	Active	inhibition [5]: inactive; fold change (FC) [6]: 0.98; Activity [7]: Active; Activity (Rattus norvegicus [8]): Active; Activity [10]: Active; Activity [11]: Active; fold change (FC) [12]: 0.89; Activity [14]: Active; Activity [15]: Active; Activity [16]: Active; Activity [17]: Active; Activity [18]: Active; Activity [19]: Active; Activity [20]: Active; fold change (FC) [21]: 1.22; Activity [22]: Active
COc1cc(C(=O)OCCCCNC(=N)N)cc(OC)c1O	–	–	–	Active	Active	Active	–
C#CCSC[C@H](N)C(=O)O	–	–	–	Active	Active	Active	–
C=CCSC[C@H](N)C(=O)Oc1c(OC)cc(C(=O)OCCCCNC(=N)N)cc1OC	Active	Active	Active	–	–	–	–
